Results: ChEMBL document CHEMBL2069243, “Synthesis and SAR of pyridothiazole substituted pyrimidine derived HCV replication inhibitors” (Bioorg Med Chem Lett, 2012)
pEC50: −log10 of the molar value.

What was measured:
Hepatitis C virus = assay: Antiviral activity against Hepatitis C virus 1b con1 infected in human hepatoma cells assessed as decrease in replicon RNA level after 3 days by RT-PCR analysis; type: functional, organism-based, Hepacivirus hominis; details: genotype 1b Con1, 72 h
Outline: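 Con1 genotype 1b replicon cells were seeded at 5000 cells/well one day before treatment. Compound in DMSO was added (final 0.5% DMSO, 10% FBS) as 10 serial twofold dilutions in triplicate. Cells were harvested 3 days after dosing. Replicon RNA was quantified by real-time RT-PCR (Taqman), normalized to GAPDH RNA, and EC50 was calculated.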

[1] = Cytotoxicity against human hepatoma cells after 3 days by MTS assay; type: cell-based
Outline: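 MTS cell proliferation assay on replicon cells handled as in the replicon activity assay (seeded one day before, 0.5% DMSO, 10% FBS, serial dilutions), read 3 days after dosing. CC50 is the concentration giving 50% inhibition relative to vehicle-treated cells.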

[2] = Cytotoxicity against human hepatoma cells assessed as decrease in GADPH RNA level after 3 days by Rt-PCR analysis; type: cell-based
[3] = AUC (0 to 6 hrs) in rat at 10 mg/kg, po; type: ADME, organism-based; parameters: time < 6 hr, dose 10 mg/kg, route oral; details: plasma
Outline: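 Rats were dosed orally at 10 mpk in 0.4% methylcellulose, n=2 per compound. Plasma was sampled at 8 time points up to 6 h, and exposure was reported as AUC0-6 h.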

[4] = Drug uptake in rat liver at 10 mg/kg, po at 6 hrs; type: ADME, organism-based; parameters: dose 10 mg/kg, route oral; details: read-out: Drug uptake
Outline: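 Rats were dosed orally at 10 mpk in 0.4% methylcellulose, n=2. Animals were sacrificed at 6 h, and liver was harvested and processed to measure compound concentration (liver C6 h).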

Row | SMILES | pEC50 (Hepatitis C virus) | CC50 at 72 h [1] [µM] | CC50 at 72 h [2] [µM] | AUC(0-t) at 6 h [3] [µM·h] | concentration at 6 h [4] [ng/g]
1 | Cc1nc(NCc2ccc(OC(F)(F)F)cc2)nc(N[C@@H]2C[C@H](CO)[C@@H](O)[C@H]2O)c1-c1nc2cnccc2s1 | 8.52 | 25 | 25 |  | 
2 | Cc1nc(NCc2c(F)cccc2F)nc(N[C@@H]2C[C@H](CO)[C@@H](O)[C@H]2O)c1-c1nc2cnccc2s1 | 9.00 | 10 | 4 |  | 
3 | Cc1cc2sc(-c3c(C)nc(N[C@H](C)c4ccc(OC(F)(F)F)cc4)nc3N[C@@H]3C[C@H](CO)[C@@H](O)[C@H]3O)nc2cn1 | 7.42 | > 25 | 25 |  | 
4 | Cc1cc2sc(-c3c(C)nc(N[C@H](C)c4ccc(OC(F)(F)F)cc4)nc3N[C@@H]3C[C@H](CO)[C@@H](O)[C@H]3O)nc2c(C2CC2)n1 | 6.15 | 24 | 21 |  | 
5 | Cc1nc(N)nc(N[C@@H]2C[C@H](CO)[C@@H](O)[C@H]2O)c1-c1nc2cnccc2s1 | 6.91 | 18 | 25 |  | 
6 | CCc1cc2sc(-c3c(C)nc(N[C@H](C)c4ccc(OC(F)(F)F)cc4)nc3N[C@@H]3C[C@H](CO)[C@@H](O)[C@H]3O)nc2c(CC)n1 | 7.16 | 13 | 12 |  | 
7 | Cc1nc(NCc2ccccc2)nc(N[C@@H]2C[C@H](CO)[C@@H](O)[C@H]2O)c1-c1nc2cnccc2s1 | 8.52 | 14 | 25 |  | 
8 | CCOCCNc1nc(C)c(-c2nc3cnccc3s2)c(N[C@@H]2C[C@H](CO)[C@@H](O)[C@H]2O)n1 | 8.05 | 16 | 25 | 0.2 | 368
9 | Cc1nc(N[C@H](C)c2ccc(OC(F)(F)F)cc2)nc(N[C@@H]2C[C@H](CO)[C@@H](O)[C@H]2O)c1-c1nc2c(C(C)C)nccc2s1 | 7.59 | 10 | 11 | 3.2 | 8500
10 | Cc1nc(Nc2ccccc2)nc(N[C@@H]2C[C@H](CO)[C@@H](O)[C@H]2O)c1-c1nc2cnccc2s1 | 6.77 | > 25 | 25 | 0.2 | 29
11 | Cc1nc(N[C@H](C)c2ccc(-c3cnn(C)c3)cc2)nc(N[C@@H]2C[C@H](CO)[C@@H](O)[C@H]2O)c1-c1nc2cnccc2s1 | 7.77 | 25 | 25 |  | 
12 | Cc1cc2sc(-c3c(C)nc(N[C@H](C)c4ccc(OC(F)(F)F)cc4)nc3N[C@@H]3C[C@H](CO)[C@@H](O)[C@H]3O)nc2c(C)n1 | 7.37 | 12 | 20 | 5.6 | 9800
13 | CCc1nccc2sc(-c3c(C)nc(N[C@H](C)c4ccc(OC(F)(F)F)cc4)nc3N[C@@H]3C[C@H](CO)[C@@H](O)[C@H]3O)nc12 | 7.70 | 7 | 7 | 5.8 | 6000
14 | COc1cc(OC)cc([C@@H](C)Nc2nc(C)c(-c3nc4cnccc4s3)c(N[C@@H]3C[C@H](CO)[C@@H](O)[C@H]3O)n2)c1 | 7.43 | 25 | 25 | 0.1 | 17
15 | Cc1nc(NC2CC2)nc(N[C@@H]2C[C@H](CO)[C@@H](O)[C@H]2O)c1-c1nc2cnccc2s1 | 6.90 | 19 | 25 | 1.4 | 276
16 | Cc1nc(N(C)C)nc(N[C@@H]2C[C@H](CO)[C@@H](O)[C@H]2O)c1-c1nc2cnccc2s1 | 6.25 | > 25 | 25 | 7.5 | 1400

Row | SMILES | pEC50 (Hepatitis C virus) | CC50 at 72 h [1] [µM] | CC50 at 72 h [2] [µM] | AUC(0-t) at 6 h [3] [µM·h] | concentration at 6 h [4] [ng/g]
17 | Cc1ccc(C2(Nc3nc(C)c(-c4nc5cnccc5s4)c(N[C@@H]4C[C@H](CO)[C@@H](O)[C@H]4O)n3)CC2)cc1 | 5.50 | > 25 | 25 |  | 
18 | Cc1nc(NCC2CC2)nc(N[C@@H]2C[C@H](CO)[C@@H](O)[C@H]2O)c1-c1nc2cnccc2s1 | 8.10 | 5 | 3 | 0.4 | 192
19 | Cc1nc(NCC(F)(F)F)nc(N[C@@H]2C[C@H](CO)[C@@H](O)[C@H]2O)c1-c1nc2cnccc2s1 | 7.80 | > 25 | 25 |  | 
20 | CNc1nc(C)c(-c2nc3cnccc3s2)c(N[C@@H]2C[C@H](CO)[C@@H](O)[C@H]2O)n1 | 7.28 | 20 | 14 | 0.3 | 
21 | Cc1nc(N[C@H](C)c2ccc(OC(F)(F)F)cc2)nc(N[C@@H]2C[C@H](CO)[C@@H](O)[C@H]2O)c1-c1nc2c(N)nccc2s1 | 7.43 | > 25 | 25 |  | 
22 | Cc1nc(N[C@H](C)c2ccc(OC(F)(F)F)cc2)nc(N[C@@H]2C[C@H](CO)[C@@H](O)[C@H]2O)c1-c1nc2c(CCC#N)nccc2s1 | 7.47 | 12 | 12 | 0.4 | 16
23 | Cc1nc(N[C@H](C)c2ccc(OC(F)(F)F)cc2)nc(N[C@@H]2C[C@H](CO)[C@@H](O)[C@H]2O)c1-c1nc2c(C3CCC3)nccc2s1 | 7.80 | 5 | 5 | 3.3 | 4900
24 | CCc1nc(C)cc2sc(-c3c(C)nc(N[C@H](C)c4ccc(OC(F)(F)F)cc4)nc3N[C@@H]3C[C@H](CO)[C@@H](O)[C@H]3O)nc12 | 6.58 | 24 | 23 | 25 | 257
25 | Cc1nc(N[C@H](C)c2ccc(F)cc2)nc(N[C@@H]2C[C@H](CO)[C@@H](O)[C@H]2O)c1-c1nc2cnccc2s1 | 6.65 | 25 | 25 |  | 
26 | Cc1nc(NC(C)(C)c2ccccc2)nc(N[C@@H]2C[C@H](CO)[C@@H](O)[C@H]2O)c1-c1nc2cnccc2s1 | 5.21 | > 25 | 25 |  | 
27 | Cc1nc(N[C@@H](C)c2ccccc2)nc(N[C@@H]2C[C@H](CO)[C@@H](O)[C@H]2O)c1-c1nc2cnccc2s1 | 6.65 | > 25 | 25 | 0.1 | 77
28 | COc1cc(CCNc2nc(C)c(-c3nc4cnccc4s3)c(N[C@@H]3C[C@H](CO)[C@@H](O)[C@H]3O)n2)cc(OC)c1 | 7.92 | 19 | 25 | 0.1 | 100
29 | Cc1nc(N(C)Cc2ccccc2)nc(N[C@@H]2C[C@H](CO)[C@@H](O)[C@H]2O)c1-c1nc2cnccc2s1 | 6.52 | > 25 | 25 | 0.2 | 100
30 | Cc1nc(NCC2CCN(C)CC2)nc(N[C@@H]2C[C@H](CO)[C@@H](O)[C@H]2O)c1-c1nc2cnccc2s1 | 5.77 | > 25 | 25 |  | 
31 | CCCc1nccc2sc(-c3c(C)nc(N[C@H](C)c4ccc(OC(F)(F)F)cc4)nc3N[C@@H]3C[C@H](CO)[C@@H](O)[C@H]3O)nc12 | 7.70 | 13 | 13 | 0.8 | 1260
32 | COC(=O)CCc1nccc2sc(-c3c(C)nc(N[C@H](C)c4ccc(OC(F)(F)F)cc4)nc3N[C@@H]3C[C@H](CO)[C@@H](O)[C@H]3O)nc12 | 7.23 | 14 | 23 |  | 
